In ChEMBL document CHEMBL4699394, “Insights into structural and physicochemical properties required for beta-hematin inhibition of privileged triarylimidazoles” (RSC Med Chem, 2020):

How the values were obtained:
HeLa = assay: Cytotoxicity against human HeLa cells assessed as reduction in cell viability at 20 uM incubated for 48 hrs by FACS analysis; format: cell-based
Hemozoin = assay: Inhibition of beta-hematin formation assessed as reduction in hemozoin formation incubated for 20 hrs by NP40 detergent-mediated assay
How it was run: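 In vitro β-hematin formation assay buffered at acidic pH 4.8 to mimic the parasite digestive vacuole. IC50 is the mean of experiments run in technical triplicate.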

Plasmodium falciparum [1] = assay: Antimalarial activity against Plasmodium falciparum 3D7 infected in human Erythrocyte assessed as reduction in plasmodial growth incubated for 48 hrs by FACS analysis; format: functional, organism-based; conditions: 3D7, Erythrocyte
How it was run: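 Dose-response IC50 against P. falciparum 3D7. Only compounds that reduced parasite viability below 10% in a 20 μM, 48 h single-concentration screen were tested. IC50 is the mean of experiments run in technical triplicate.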

Plasmodium falciparum [2] = assay: Antimalarial activity against Plasmodium falciparum 3D7 infected in human Erythrocyte assessed as plasmodial growth at 20 uM incubated for 48 hrs by FACS analysis relative to control; format: functional

Structure (SMILES) | Activity (HeLa) | IC50 (Hemozoin) | IC50 (Hemozoin; read-out: IC50) [µM] | IC50 (Plasmodium falciparum [1]) [µM] | Activity (Plasmodium falciparum [2]) [%]
O=[N+]([O-])c1cccc(-c2nc(-c3ccccc3)c(-c3ccccc3)[nH]2)c1 | Non-Toxic | Not Active |  |  | 
c1ccc(-c2nc(C3CCCCC3)[nH]c2-c2ccccc2)cc1 | Non-Toxic |  | > 500 |  | 
Fc1ccccc1-c1nc(-c2ccccc2)c(-c2ccccc2)[nH]1 | Non-Toxic |  | > 500 |  | 
COc1ccccc1-c1nc(-c2ccccc2)c(-c2ccccc2)[nH]1 | Non-Toxic | Not Active |  |  | 
Fc1ccc(-c2nc(-c3ccc(Cl)cc3)c(-c3ccccc3)[nH]2)cc1 | Non-Toxic |  | 28 | 6.5 | <10
Brc1ccc(-c2nc(-c3ccccc3)[nH]c2-c2ccccc2)cc1 | Non-Toxic |  | 294 |  | 
Fc1ccccc1-c1nc(-c2ccc(Cl)cc2)c(-c2ccccc2)[nH]1 | Non-Toxic |  | > 500 |  | 
Brc1ccc(-c2nc(-c3ccccc3)[nH]c2-c2ccc(Br)cc2)cc1 | Non-Toxic | Not Active |  | 13 | <10
Clc1ccc(-c2nc(-c3ccc(Cl)cc3)c(-c3ccccc3)[nH]2)cc1 | Non-Toxic |  | 39 |  | 
CCN(CC)CCCC(C)Nc1ccnc2cc(Cl)ccc12 (configuration not stated) [CHLOROQUINE] |  |  | 16.9 |  | 
Brc1ccc(-c2nc(-c3ccccc3)c(-c3ccccc3)[nH]2)cc1 | Non-Toxic |  | 489 |  | 
c1ccc(-c2nc(-c3c[nH]c4ccccc34)[nH]c2-c2ccccc2)cc1 | Non-Toxic |  | 72.8 |  | 
O=[N+]([O-])c1cccc(-c2nc(-c3ccc(Cl)cc3)c(-c3ccccc3)[nH]2)c1 | Non-Toxic |  | > 500 |  | 
Fc1cccc(-c2nc(-c3ccccc3)c(-c3ccccc3)[nH]2)c1 | Non-Toxic | Not Active |  |  | 
COc1ccc(-c2nc(-c3ccccc3)c(-c3ccccc3)[nH]2)cc1 | Non-Toxic |  | 48.1 |  | 
Cc1ccc(-c2nc(-c3ccccc3)c(-c3ccccc3)[nH]2)cc1 | Non-Toxic |  | 156 |  | 
c1ccc(-c2nc(-c3ccc4ccccc4c3)[nH]c2-c2ccccc2)cc1 | Non-Toxic | Not Active |  |  | 
CCC(CC)c1nc(-c2ccccc2)c(-c2ccccc2)[nH]1 | Non-Toxic | Not Active |  | 11 | <10
COc1ccc(-c2nc(-c3ccc(Br)cc3)c(-c3ccccc3)[nH]2)cc1 | Non-Toxic |  | 20.3 | 1.5 | <10
Clc1ccc(-c2nc(-c3ccccc3)c(-c3ccccc3)[nH]2)cc1 | Non-Toxic | Not Active |  |  | 
c1ccc(-c2nc(-c3ccco3)[nH]c2-c2ccccc2)cc1 | Non-Toxic |  | 401 |  | 
Clc1cccc(-c2nc(-c3ccccc3)c(-c3ccccc3)[nH]2)c1 | Non-Toxic | Not Active |  |  | 
Cc1ccccc1-c1nc(-c2ccccc2)c(-c2ccccc2)[nH]1 | Non-Toxic |  | > 500 |  | 
Clc1ccc(-c2nc(-c3ccc(Br)cc3)[nH]c2-c2ccccc2)cc1 | Non-Toxic |  | 28.8 | 8 | <10
Brc1ccc(-c2nc(-c3ccc(Br)cc3)c(-c3ccccc3)[nH]2)cc1 | Non-Toxic |  | 54.2 |  | 
O=[N+]([O-])c1ccccc1-c1nc(-c2ccccc2)c(-c2ccccc2)[nH]1 | Non-Toxic | Not Active |  |  | 
COc1ccc(-c2nc(-c3ccc(Cl)cc3)c(-c3ccccc3)[nH]2)cc1 | Non-Toxic |  | 20.5 | 11 | <10
Clc1ccc(-c2nc(-c3ccccc3)[nH]c2-c2ccccc2)cc1 | Non-Toxic |  | > 500 |  | 
